Measured values taken from ChEMBL document CHEMBL3865797, “Design, synthesis and biological evaluation of berberine-benzimidazole hybrids as new type of potentially DNA-targeting antimicrobial agents” (Eur J Med Chem, 2016).
Converted amounts (≈) assume the structure as drawn.

How the values were obtained:
[1] = test system: Staphylococcus aureus; assay: Antibacterial activity against Staphylococcus aureus ATCC 25923 measured after 24 hrs by two-fold serial dilution method; assay type: functional; conditions: ATCC 25923, 24 h
Procedure, shortened: (§1)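 MIC by two-fold serial broth microdilution in 96-well plates, following NCCLS recommendations. Chloromycin, norfloxacin and fluconazole serve as reference drugs. The MIC is read as the lowest concentration that inhibits growth, in µg/mL.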

[2] = test system: Staphylococcus aureus; assay: Antibacterial activity against methicillin-resistant Staphylococcus aureus N315 measured after 24 hrs by two-fold serial dilution method; assay type: functional; conditions: N315, 24 h
Procedure, shortened: (§2)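 Two-fold serial dilution in 96-well microtest plates following NCCLS guidance (micro broth dilution). Chloromycin and norfloxacin serve as positive controls. MIC is reported in µg/mL.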

[3] = test system: Bacillus subtilis; assay: Antibacterial activity against Bacillus subtilis measured after 24 hrs by two-fold serial dilution method; assay type: functional; procedure, shortened: as §1
[4] = test system: Micrococcus luteus; assay: Antibacterial activity against Micrococcus luteus ATCC 4698 measured after 24 hrs by two-fold serial dilution method; assay type: functional; conditions: NCTC 2665, 24 h; procedure, shortened: as §1
[5] = test system: Proteus vulgaris; assay: Antibacterial activity against Bacillus proteus ATCC 13315 measured after 24 hrs by two-fold serial dilution method; assay type: functional; conditions: ATCC 13315, 24 h; procedure, shortened: as §1
[6] = test system: Escherichia coli; assay: Antibacterial activity against Escherichia coli JM109 measured after 24 hrs by two-fold serial dilution method; assay type: functional; conditions: JM109, 24 h; procedure, shortened: as §1
[7] = test system: Pseudomonas aeruginosa; assay: Antibacterial activity against Pseudomonas aeruginosa measured after 24 hrs by two-fold serial dilution method; assay type: functional; procedure, shortened: as §1
[8] = test system: Salmonella typhi; assay: Antibacterial activity against Salmonella typhi measured after 24 hrs by two-fold serial dilution method; assay type: functional, Salmonella enterica subsp. enterica serovar Typhi; conditions: Salmonella enterica; procedure, shortened: as §2
[9] = test system: Candida albicans; assay: Antifungal activity against Candida albicans ATCC 76615 measured after 24 hrs by two-fold serial dilution method; assay type: functional; conditions: ATCC 76615, 24 h; procedure, shortened: as §1
[10] = Antifungal activity against Candida utilis measured after 24 hrs by two-fold serial dilution method; assay type: functional; conditions: Cyberlindnera jadinii; procedure, shortened: as §1
[11] = Antifungal activity against Saccharomyces cerevisiae measured after 24 hrs by two-fold serial dilution method; assay type: functional; procedure, shortened: as §1
[12] = test system: Aspergillus flavus; assay: Antifungal activity against Aspergillus flavus measured after 24 hrs by two-fold serial dilution method; assay type: functional; procedure, shortened: as §1

COc1ccc2cc3[n+](cc2c1OCc1nc2ccccc2n1Cc1cccc(Cl)c1)CCc1cc2c(cc1-3)OCO2.[Cl-]
MIC [1]: 512 µg/mL
MIC [2]: 512 µg/mL
MIC [3]: 512 µg/mL
MIC [4]: 16 µg/mL
MIC [5]: 128 µg/mL
MIC [6]: 512 µg/mL
MIC [7]: 256 µg/mL
MIC [8]: 256 µg/mL
MIC80 [9]: 512 µg/mL
MIC80 [10]: 16 µg/mL
MIC80 [11]: 512 µg/mL
MIC80 [12]: 32 µg/mL

COc1ccc2cc3[n+](cc2c1OCc1nc2ccccc2n1Cc1ccc(Cl)cc1Cl)CCc1cc2c(cc1-3)OCO2.[Cl-]
MIC [1]: 64 µg/mL
MIC [2]: 4 µg/mL
MIC [3]: 512 µg/mL
MIC [4]: 16 µg/mL
MIC [5]: 8 µg/mL
MIC [6]: 16 µg/mL
MIC [7]: 32 µg/mL
MIC [8]: 16 µg/mL
MIC80 [9]: 512 µg/mL
MIC80 [10]: 2 µg/mL
MIC80 [11]: 512 µg/mL
MIC80 [12]: 16 µg/mL

O=C(N[C@H](CO)[C@H](O)c1ccc([N+](=O)[O-])cc1)C(Cl)Cl [CHLORAMPHENICOL]
MIC [1]: 16 µg/mL (≈ 49.5 µM)
MIC [2]: 16 µg/mL (≈ 49.5 µM)
MIC [3]: 32 µg/mL (≈ 99 µM)
MIC [4]: 8 µg/mL (≈ 24.8 µM)
MIC [5]: 32 µg/mL (≈ 99 µM)
MIC [6]: 32 µg/mL (≈ 99 µM)
MIC [7]: 32 µg/mL (≈ 99 µM)
MIC [8]: 32 µg/mL (≈ 99 µM)

COc1ccc2cc3[n+](cc2c1OCc1nc2ccc(Cl)cc2[nH]1)CCc1cc2c(cc1-3)OCO2.[Cl-]
MIC [1]: 64 µg/mL
MIC [2]: 256 µg/mL
MIC [3]: 512 µg/mL
MIC [4]: 128 µg/mL
MIC [5]: 32 µg/mL
MIC [6]: 512 µg/mL
MIC [7]: 512 µg/mL
MIC [8]: 64 µg/mL
MIC80 [9]: 512 µg/mL
MIC80 [10]: 256 µg/mL
MIC80 [11]: 512 µg/mL
MIC80 [12]: 32 µg/mL

COc1ccc2cc3[n+](cc2c1OCc1nc2ccccc2n1Cc1ccccc1F)CCc1cc2c(cc1-3)OCO2.[Cl-]
MIC [1]: 2 µg/mL
MIC [2]: 512 µg/mL
MIC [3]: 256 µg/mL
MIC [4]: 8 µg/mL
MIC [5]: 128 µg/mL
MIC [6]: 128 µg/mL
MIC [7]: 512 µg/mL
MIC [8]: 4 µg/mL
MIC80 [9]: 512 µg/mL
MIC80 [10]: 4 µg/mL
MIC80 [11]: 128 µg/mL
MIC80 [12]: 8 µg/mL

CCn1c(COc2c(OC)ccc3cc4[n+](cc23)CCc2cc3c(cc2-4)OCO3)nc2ccccc21.[Cl-]
MIC [1]: 512 µg/mL
MIC [2]: 128 µg/mL
MIC [3]: 512 µg/mL
MIC [4]: 64 µg/mL
MIC [5]: 512 µg/mL
MIC [6]: 64 µg/mL
MIC [7]: 512 µg/mL
MIC [8]: 512 µg/mL
MIC80 [9]: 512 µg/mL
MIC80 [10]: 128 µg/mL
MIC80 [11]: 512 µg/mL
MIC80 [12]: 256 µg/mL

COc1ccc2cc3[n+](cc2c1OCc1nc2ccc(F)cc2[nH]1)CCc1cc2c(cc1-3)OCO2.[Cl-]
MIC [1]: 8 µg/mL
MIC [2]: 512 µg/mL
MIC [3]: 256 µg/mL
MIC [4]: 16 µg/mL
MIC [5]: 16 µg/mL
MIC [6]: 32 µg/mL
MIC [7]: 256 µg/mL
MIC [8]: 16 µg/mL
MIC80 [9]: 512 µg/mL
MIC80 [10]: 64 µg/mL
MIC80 [11]: 256 µg/mL
MIC80 [12]: 32 µg/mL

CCCCCCCCCCCCCCCCn1c(COc2c(OC)ccc3cc4[n+](cc23)CCc2cc3c(cc2-4)OCO3)nc2ccccc21.[Cl-]
MIC [1]: 256 µg/mL
MIC [2]: 256 µg/mL
MIC [3]: 512 µg/mL
MIC [4]: 128 µg/mL
MIC [5]: 512 µg/mL
MIC [6]: 64 µg/mL
MIC [7]: 128 µg/mL
MIC [8]: 128 µg/mL
MIC80 [9]: 64 µg/mL
MIC80 [10]: 128 µg/mL
MIC80 [11]: 512 µg/mL
MIC80 [12]: 128 µg/mL

COc1ccc2cc3[n+](cc2c1OCc1nc2ccccc2n1Cc1ccc(F)cc1)CCc1cc2c(cc1-3)OCO2.[Cl-]
MIC [1]: 512 µg/mL
MIC [2]: 512 µg/mL
MIC [3]: 512 µg/mL
MIC [4]: 512 µg/mL
MIC [5]: 32 µg/mL
MIC [6]: 512 µg/mL
MIC [7]: 512 µg/mL
MIC [8]: 8 µg/mL
MIC80 [9]: 512 µg/mL
MIC80 [10]: 8 µg/mL
MIC80 [11]: 256 µg/mL
MIC80 [12]: 16 µg/mL
